Activity calls are given as the source filed them. The rule behind the calls is not given here.
Assays:
[1] = species: Homo sapiens; experiment: Selectivity index, ratio of IC50 for inhibition of human recombinant FAAH to IC50 for inhibition of human recombinant MAGL
[2] = tested on: Mus musculus; experiment: Antidepressant activity in ICR mouse model of reserpine-induced depression assessed as reduction in finger contact at 4 to 16 mg/kg, sc for 6 days followed by reserpine injection 2 hrs after last compound dose and measured after 2 hrs; assay type: functional, organism-based
Summary of the method: (§1)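 In mice, depression was induced with reserpine 4 mg/kg, and the compound was given s.c. at 4, 8 or 16 mg/kg. Controls received phosphate buffer alone. Awakening, finger contact, fear, head touch, autonomous movement, straight and eyelid closure were scored. Data are mean ± SD of 3 independent experiments.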

[3] = Tmax in Sprague-Dawley rat brain at 10 mg/kg, ig measured over 5 to 720 mins post dose by LC-MS/MS analysis
[4] = tested on: Mus musculus; experiment: Antidepressant activity in ICR mouse model of reserpine-induced depression assessed as reduction in awakening at 4 to 16 mg/kg, sc for 6 days followed by reserpine injection 2 hrs after last compound dose and measured after 2 hrs; assay type: functional, organism-based; summary of the method: as §1
[5] = Growth inhibition of mouse L929 cells at 20 uM incubated for 24 to 72 hrs relative to control; assay type: cell-based; conditions: read-out: GI
Summary of the method: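 Mouse fibroblast L929 cells were exposed to the compound, including 20 μM, for 24, 48 and 72 h. Growth inhibition was read against control, from 3 independent experiments.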

[6] = tested on: Mus musculus; experiment: Antidepressant activity in ICR mouse model of reserpine-induced depression assessed as immobility time at 5 mg/kg, ig by tail suspension test (reference value: 132.38 +/- 44.51 secs); assay type: functional
[7] = Cmax in Sprague-Dawley rat plasma at 10 mg/kg, ig measured over 1 to 300 mins post dose by LC-MS/MS analysis; assay type: ADME, organism-based; set-up: dose 10 mg/kg, route […]; conditions: po
[8] = AUC (0 to t) in Sprague-Dawley rat plasma at 10 mg/kg, iv measured over 1 to 300 mins post dose by LC-MS/MS analysis; assay type: ADME, organism-based; conditions: in vivo
[9] = Cmax in Sprague-Dawley rat brain at 10 mg/kg, ig measured over 5 to 720 mins post dose by LC-MS/MS analysis
[10] = Cmax in Sprague-Dawley rat plasma at 10 mg/kg, iv measured over 1 to 300 mins post dose by LC-MS/MS analysis; assay type: ADME, organism-based; set-up: dose 10 mg/kg, route intravenous
[11] = biological target: T1, Fatty-acid amide hydrolase 1 (Homo sapiens) (UniProt O00519); experiment: Inhibition of human recombinant FAAH at 100 uM pre-incubated for 5 mins before substrate addition and further incubated for 30 mins by fluorescence assay relative to control
T1 sequence (whole entry): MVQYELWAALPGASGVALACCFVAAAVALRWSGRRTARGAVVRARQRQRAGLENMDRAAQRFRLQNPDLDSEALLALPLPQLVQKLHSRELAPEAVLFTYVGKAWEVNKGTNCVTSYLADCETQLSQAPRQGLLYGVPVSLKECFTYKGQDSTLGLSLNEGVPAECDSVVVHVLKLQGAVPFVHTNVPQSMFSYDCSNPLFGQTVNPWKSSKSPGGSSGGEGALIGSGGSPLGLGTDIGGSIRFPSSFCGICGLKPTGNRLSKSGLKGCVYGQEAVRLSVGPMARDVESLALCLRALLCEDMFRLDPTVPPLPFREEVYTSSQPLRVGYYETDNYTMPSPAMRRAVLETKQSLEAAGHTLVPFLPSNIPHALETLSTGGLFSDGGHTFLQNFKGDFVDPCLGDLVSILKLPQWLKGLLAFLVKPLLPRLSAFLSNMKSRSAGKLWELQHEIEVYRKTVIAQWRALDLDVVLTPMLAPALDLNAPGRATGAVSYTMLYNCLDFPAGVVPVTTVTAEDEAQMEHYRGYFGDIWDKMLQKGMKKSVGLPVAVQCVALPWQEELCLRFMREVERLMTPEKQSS

[12] = tested on: Mus musculus; experiment: Antidepressant activity in ICR mouse model of reserpine-induced depression assessed as reduction in head touch at 4 to 16 mg/kg, sc for 6 days followed by reserpine injection 2 hrs after last compound dose and measured after 2 hrs; assay type: functional, organism-based; summary of the method: as §1
[13] = biological target: T2, Cannabinoid receptor 2 (Homo sapiens, UniProt P34972); experiment: Inhibition of CB2 receptor (unknown origin) expressed in Flpin-CHO cells incubated for 10 mins by Eu-cAMP tracer based cAMP accumulation assay; assay type: functional, cell-based
[14] = AUC (0 to t) in Sprague-Dawley rat brain at 10 mg/kg, ig measured over 5 to 720 mins post dose by LC-MS/MS analysis; conditions: in vivo
[15] = Half life in Sprague-Dawley rat plasma at 10 mg/kg, iv measured over 1 to 300 mins post dose by LC-MS/MS analysis; assay type: ADME, organism-based
[16] = Half life in Sprague-Dawley rat brain at 10 mg/kg, ig measured over 5 to 720 mins post dose by LC-MS/MS analysis
[17] = Bioavailability (0 to infinity) in Sprague-Dawley rat plasma at 10 mg/kg, ig measured over 1 to 300 mins post dose by LC-MS/MS analysis
[18] = tested on: Mus musculus; experiment: Antidepressant activity in ICR mouse model of reserpine-induced depression assessed as reduction in fear at 4 to 16 mg/kg, sc for 6 days followed by reserpine injection 2 hrs after last compound dose and measured after 2 hrs; assay type: functional, organism-based; summary of the method: as §1
[19] = Bioavailability (0 to t) in Sprague-Dawley rat plasma at 10 mg/kg, ig measured over 1 to 300 mins post dose by LC-MS/MS analysis
[20] = biological target: T2, Cannabinoid receptor 2; experiment: Inhibition of CB2 receptor (unknown origin) expressed in Flpin-CHO cells at 10 uM incubated for 10 mins by Eu-cAMP tracer based cAMP accumulation assay relative to control
[21] = AUC (0 to infinity) in Sprague-Dawley rat brain at 10 mg/kg, ig measured over 5 to 720 mins post dose by LC-MS/MS analysis; conditions: in vivo
[22] = Protein binding in rat plasma at 20 to 500 ng/mL by ultracentrifugation assay; assay type: ADME, cell-free; conditions: read-out: PPB (converted)
Summary of the method: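 Binding to rat plasma proteins was measured by ultracentrifugation across 20–500 ng/mL of compound.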

[23] = tested on: Mus musculus; experiment: Antidepressant activity in ICR mouse model of reserpine-induced depression assessed as reduction in straight scores at 4 to 16 mg/kg, sc for 6 days followed by reserpine injection 2 hrs after last compound dose and measured after 2 hrs; assay type: functional, organism-based; summary of the method: as §1
[24] = biological target: Cannabinoid receptor 1 (Homo sapiens, UniProt P21554); experiment: Inhibition of CB1 receptor (unknown origin) expressed in Flpin-CHO cells incubated for 10 mins by Eu-cAMP tracer based cAMP accumulation assay; assay type: functional, cell-based
[25] = tested on: Mus musculus; experiment: Antidepressant activity in ICR mouse model of reserpine-induced depression assessed as immobility time at 5 mg/kg, ig by forced swim test (reference value: 136.84 +/- 46.69 secs); assay type: functional

T2 sequence (P34972 whole entry): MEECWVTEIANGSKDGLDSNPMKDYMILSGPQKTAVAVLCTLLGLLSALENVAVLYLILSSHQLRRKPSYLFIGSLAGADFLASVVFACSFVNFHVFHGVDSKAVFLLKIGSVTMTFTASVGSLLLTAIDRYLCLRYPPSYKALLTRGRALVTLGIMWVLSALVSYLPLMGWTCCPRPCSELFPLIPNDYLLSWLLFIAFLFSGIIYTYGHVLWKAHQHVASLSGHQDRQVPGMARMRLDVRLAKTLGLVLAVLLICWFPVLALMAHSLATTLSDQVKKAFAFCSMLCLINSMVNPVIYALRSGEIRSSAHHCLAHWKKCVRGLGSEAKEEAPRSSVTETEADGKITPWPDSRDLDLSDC
Chain of Cannabinoid receptor 1 (P21554 whole entry): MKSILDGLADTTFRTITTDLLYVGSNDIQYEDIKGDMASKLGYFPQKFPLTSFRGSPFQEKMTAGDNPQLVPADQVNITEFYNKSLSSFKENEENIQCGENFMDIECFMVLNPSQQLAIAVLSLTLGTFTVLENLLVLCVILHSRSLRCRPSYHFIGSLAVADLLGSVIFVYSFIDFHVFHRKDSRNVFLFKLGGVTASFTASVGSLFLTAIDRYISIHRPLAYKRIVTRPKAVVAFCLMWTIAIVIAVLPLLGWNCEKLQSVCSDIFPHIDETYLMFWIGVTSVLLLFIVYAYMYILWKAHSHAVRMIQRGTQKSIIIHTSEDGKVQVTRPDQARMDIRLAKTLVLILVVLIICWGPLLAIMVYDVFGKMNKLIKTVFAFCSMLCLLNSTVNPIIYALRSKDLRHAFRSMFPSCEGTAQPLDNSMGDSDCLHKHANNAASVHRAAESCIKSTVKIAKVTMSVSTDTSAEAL

**Q.** What does the source list for `O=C(Nc1cccc(Cl)c1)C1CCN(C(=O)c2ccc3ccccc3c2)CC1`?
**A.** Ratio IC50 [1]: 6780; Activity [2]: Active; Tmax [3]: 0.667 h; Activity [4]: Active; inhibition at 20 µM [5]: 8.6%; Time [6]: 89.87 s; Cmax [7]: 83.1 ng/mL; AUCt [8]: 80893 µg·min/L; Cmax [9]: 16.6 ng/mL; Cmax [10]: 5480 ng/mL; inhibition [11]: 41.3%; Activity [12]: Active; EC50 [13]: > 10 µM; AUCt [14]: 3582.71 µg·min/L; half-life [15]: 1.1 h; half-life [16]: 2.44 h; bioavailability [17]: 21.6%; Activity [18]: Active; bioavailability [19]: 12.2%; inhibition [20]: 20.4%; AUC [21]: 3720.04 µg·min/L; fraction unbound [22]: 0.229; Activity [23]: Active; EC50 [24]: > 10 µM; Time [25]: 89.38 s
